The values that follow come from ChEMBL document CHEMBL1240409, “Design, synthesis and evaluation of (E)-alpha-benzylthio chalcones as novel inhibitors of BCR-ABL kinase” (Bioorg Med Chem, 2010).

One assay concerns K562. Put plainly: Growth inhibition of human K562 cells expressing p210Bcr/Abl after 96 hrs by trypan blue exclusion assay. Type of assay: functional, cell-based. The conditions noted are these: K562, 96 h. Put shortly: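 K562 cells were kept in RPMI with 10% FBS and penicillin–streptomycin at 37 °C under 5% CO2. Cells were seeded at 1 × 10^5 cells/mL with a range of compound concentrations, using DMSO as the negative control. After 96 h, viability was counted by Trypan blue exclusion and expressed as percent of DMSO control to derive GI50.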

The test system of a further assay is DU-145. Put plainly: Growth inhibition of human DU145 cells after 96 hrs by trypan blue exclusion assay. Type of assay: functional. The conditions noted are these: DU-145, 96 h.

A value given as a limit tells only on which side of the number the result lay.

For `COc1cc(OC)c(/C=C(/SCc2ccc(Cl)cc2Cl)C(=O)c2ccc(Cl)cc2)c(OC)c1`, the figures for the concentration for 50% growth inhibition (GI50) in the assay on K562 and in the assay on DU-145 were 25 µM and 1 µM, respectively.
Turning to `COc1ccccc1/C=C(/SCc1ccc(Cl)c(Cl)c1)C(=O)c1ccc(Cl)cc1`, the GI50 with K562 and in the assay on DU-145 was 10 µM in each case.
For the compound `O=C(/C(=C\c1ccc(Cl)cc1)Sc1ccc(Br)cc1)c1ccc(Br)cc1`, the GI50 in the assay on K562 and in the assay on DU-145 was 1 µM each time.
As to `O=C(/C(=C\c1ccccc1OCc1ccccc1)SCc1ccc(F)cc1)c1ccc(Br)cc1`, the GI50 with K562 and with DU-145 was 1 µM throughout.
On to `COc1ccc(/C=C(/Sc2ccccc2Cl)C(=O)c2ccc(Cl)cc2)c(OC)c1OC`, for which the GI50 is 1 µM with K562 and 10 µM with DU-145.
`CSc1ccc(/C=C(/SCc2ccc(C)cc2)C(=O)c2ccc(Cl)cc2)cc1`: the GI50 is 10 µM with K562 and 25 µM with DU-145.
For `Cc1ccc(CS/C(=C/c2ccc(O)cc2)C(=O)c2ccc(Cl)cc2)cc1`, the values for the GI50 in the assay with K562 and with DU-145 were 1 µM and 10 µM, respectively.
With `Cc1ccc(/C=C(/SCc2ccc(Cl)cc2)C(=O)c2ccc([N+](=O)[O-])cc2)s1`, the GI50 in the assay with K562 and in the assay with DU-145 was 25 µM each time.
For `Cc1ccc(S/C(=C/c2sccc2C)C(=O)c2ccc(Cl)cc2)cc1`, the concentration for 50% growth inhibition (GI50) in the assay with K562 and in the assay on DU-145 was 50 µM throughout.
Turning to `O=C(/C(=C\c1ccc(F)cc1)S(=O)(=O)c1ccc(Br)cc1)c1ccc(Br)cc1`, the values for the GI50 with K562 and in the assay on DU-145 were 10 µM and 4 µM, respectively.
Consider `COc1cc(/C=C(/SCc2ccc(Br)cc2)C(=O)c2ccc(Br)cc2)cc([N+](=O)[O-])c1O`, for which the GI50 in the assay on K562 and in the assay with DU-145 was 25 µM throughout.
For the compound `COc1ccccc1/C=C(\C(=O)c1ccc(Cl)cc1)S(=O)(=O)Cc1ccc(Cl)c(Cl)c1`, the GI50 in the assay with K562 and in the assay with DU-145 was 1 µM throughout.
With `Cc1ccc(C)c(/C=C(/Sc2ccc(Br)cc2)C(=O)c2ccc(Cl)cc2)c1`, the GI50 with K562 and with DU-145 was 10 µM throughout.
Turning to `O=C(/C(=C\c1ccc(O)c(Br)c1)Sc1ccc(Br)cc1)c1c(F)c(F)c(F)c(F)c1F`, the 50% growth inhibitory concentration (GI50) in the assay with K562 and with DU-145 was 1 µM each time.
Take `O=C(/C(=C\c1ccc(O)c([N+](=O)[O-])c1)SCc1ccc(Br)cc1)c1ccc(O)cc1O`: the figures for the GI50 with K562 and with DU-145 were 50 µM and more than 100 µM, respectively.
Consider `Cc1ccc(S/C(=C/c2c(F)c(F)c(F)c(F)c2F)C(=O)c2ccc(Cl)cc2)cc1`, for which the GI50 in the assay with K562 and with DU-145 was 25 µM in each case.
For `Cc1ccc(CS(=O)(=O)/C(=C/c2ccc(S(C)(=O)=O)cc2)C(=O)c2ccc(Br)cc2)cc1`, the concentration for 50% growth inhibition (GI50) is 1 µM with K562 and 10 µM with DU-145.
For `Cc1cc(C)cc(/C=C(\C(=O)c2ccc(Cl)cc2)S(=O)(=O)c2ccc(Br)cc2)c1`, in that order: 10 µM and 10 µM.
As to `Cc1ccc(S(=O)(=O)/C(=C/c2c(O)cc(O)cc2O)C(=O)c2ccc(Cl)cc2)cc1`, the GI50 in the assay with K562 and with DU-145 was more than 100 µM each time.
For `Cc1ccc(S/C(=C/c2ccc(O)c([N+](=O)[O-])c2)C(=O)c2ccc(Cl)cc2)cc1`, the GI50 with K562 came out at 25 µM; in the assay with DU-145, 10 µM.
For `COc1ccc(OC)c(/C=C(/SCc2ccc(Cl)c(Cl)c2)C(=O)c2ccc(Cl)cc2)c1`, in that order: 10 µM and 10 µM.
Turning to `Cc1ccc(S/C(=C/c2cc(Cl)cc(Cl)c2Cl)C(=O)c2ccc(Cl)cc2)cc1`, the concentration for 50% growth inhibition (GI50) with K562 and with DU-145 was 50 µM each time.
`CCOc1ccc(/C=C(/SCc2ccc(F)cc2)C(=O)c2ccc(Br)cc2)cc1OC`: the concentration for 50% growth inhibition (GI50) in the assay with K562 came to 1 µM; in the assay with DU-145, 50 µM.
As for `Cc1ccc(S/C(=C/c2c[nH]c3ccccc23)C(=O)c2ccc(Cl)cc2)cc1`, the 50% growth inhibitory concentration (GI50) in the assay with K562 amounted to 1 µM; in the assay on DU-145, 10 µM.
As for `O=C(/C(=C\c1ccc(O)c([N+](=O)[O-])c1)Sc1ccccc1Br)c1ccc(Cl)cc1`, the GI50 in the assay with K562 was found to be 10 µM; with DU-145, 25 µM.
For `O=C(/C(=C\c1cc(Cl)cc(Cl)c1Cl)SCc1ccc(Cl)cc1)c1ccc(Br)cc1`, in that order: 1 µM and 1 µM.
For `O=C(/C(=C\c1c[nH]c2ccc(Br)cc12)SCc1ccc(Cl)cc1Cl)c1ccc(Cl)cc1`, in that order: 1 µM and 10 µM.
On to `Cc1ccc(/C=C(/SCc2ccc(Cl)cc2Cl)C(=O)c2ccc(Cl)cc2)s1`, for which the concentration for 50% growth inhibition (GI50) in the assay with K562 and in the assay with DU-145 was 50 µM in each case.
`COc1ccc(C(=O)/C(=C\c2ccc(Cl)cc2)S(=O)(=O)c2ccc(Cl)cc2)cc1`: the GI50 in the assay on K562 and in the assay with DU-145 was 4 µM throughout.
On to `O=C(/C(=C\c1ccc(F)cc1Cl)S(=O)(=O)c1ccc(Br)cc1)c1ccc(Br)cc1`, for which the GI50 with K562 came to 25 µM; in the assay with DU-145 it was 50 µM.
For `O=C(/C(=C\c1ccc(F)cc1Cl)Sc1ccc(Br)cc1)c1ccc(Br)cc1`, the 50% growth inhibitory concentration (GI50) with K562 and in the assay with DU-145 was 1 µM each time.
Regarding `O=C(/C(=C/c1ccc(Cl)cc1)Cc1c[nH]c2ccccc12)c1ccc(Cl)cc1Cl`, the GI50 in the assay on K562 and in the assay with DU-145 was 10 µM each time.
For the compound `COc1ccc(/C=C(/Sc2ccc(F)cc2)C(=O)c2ccc(OC)cc2)cc1`, the concentration for 50% growth inhibition (GI50) in the assay with K562 is 1 µM; with DU-145, 25 µM.
For the compound `CN(C)c1ccc(/C=C(/Sc2ccccc2Br)C(=O)c2ccc(Br)cc2)cc1`, the GI50 in the assay on K562 and in the assay with DU-145 was more than 100 µM throughout.
Consider `Cc1ccc(CS(=O)(=O)/C(=C/c2cc(C)cc(C)c2)C(=O)c2ccc(Cl)cc2)cc1`, for which the 50% growth inhibitory concentration (GI50) in the assay on K562 and in the assay on DU-145 was 10 µM throughout.
As for `O=C(/C(=C\c1ccc(O)c([N+](=O)[O-])c1)Sc1c(F)c(F)c(F)c(F)c1F)c1ccc(Br)cc1`, the GI50 with K562 and in the assay on DU-145 was 10 µM in each case.
Regarding `Cc1ccc(CS/C(=C/c2ccc(F)c([N+](=O)[O-])c2)C(=O)c2ccc(Cl)c([N+](=O)[O-])c2)cc1`, the concentration for 50% growth inhibition (GI50) in the assay on K562 was less than 1 µM; in the assay on DU-145 it was 1 µM.
As for `O=C(/C(=C\c1ccc(OC(F)(F)F)cc1)Sc1ccc(Br)cc1)c1ccc(Br)cc1`, the GI50 with K562 came out at 1 µM; in the assay with DU-145, 10 µM.
In the case of `COc1ccc(/C=C(\C(=O)c2ccc(Cl)cc2)S(=O)(=O)Cc2ccccc2Cl)cc1`, the concentration for 50% growth inhibition (GI50) is 25 µM in the assay on K562 and 50 µM with DU-145.
For the compound `CSc1ccc(/C=C(/SCc2ccc(C)cc2)C(=O)c2ccc(Br)cc2)cc1`, the figures for the GI50 in the assay on K562 and with DU-145 were 10 µM and more than 100 µM, respectively.
For the compound `CSc1ccc(/C=C(\C(=O)c2ccc(Br)cc2)S(=O)(=O)Cc2ccc(F)cc2)cc1`, the values for the GI50 in the assay on K562 and in the assay on DU-145 were more than 100 µM and 50 µM, respectively.
With `COc1ccc(/C=C(\C(=O)c2ccc(Br)cc2)S(=O)(=O)c2ccc(Br)cc2)c(F)c1`, the GI50 in the assay with K562 was found to be 1 µM; in the assay on DU-145, 10 µM.
As to `COc1ccccc1/C=C(/SCc1ccc(F)cc1)C(=O)c1ccc(Br)cc1`, the concentration for 50% growth inhibition (GI50) in the assay on K562 and in the assay with DU-145 was 10 µM each time.
Turning to `Cc1ccc(S/C(=C/c2ccc(F)cc2F)C(=O)c2ccc(Br)cc2)cc1`, the GI50 in the assay with K562 and in the assay with DU-145 was more than 100 µM throughout.
On to `COc1ccccc1/C=C(/Sc1ccc(C)cc1)C(=O)c1ccc(Cl)cc1`, for which the values for the GI50 in the assay on K562 and in the assay with DU-145 were 10 µM and 25 µM, respectively.
On to `CSc1ccc(/C=C(\C(=O)c2ccc(Br)cc2)S(=O)(=O)Cc2ccc(C)cc2)cc1`, for which the GI50 in the assay on K562 and in the assay on DU-145 was 10 µM in each case.
`O=C(/C(=C\c1c(O)cc(O)cc1O)Sc1ccccc1Br)c1ccc(Cl)cc1`: the GI50 in the assay with K562 and in the assay on DU-145 was more than 100 µM throughout.
For `Cc1ccc(C)c(/C=C(\C(=O)c2ccc(Br)cc2)S(=O)(=O)Cc2ccc(F)cc2)c1`, the 50% growth inhibitory concentration (GI50) in the assay with K562 and in the assay with DU-145 was 1 µM throughout.
For the compound `O=C(/C(=C/c1ccc(Cl)cc1)Cc1ccc(Cl)cc1)c1ccc(Cl)cc1Cl`, the GI50 with K562 was determined as 1 µM; in the assay on DU-145, 10 µM.
In the case of `Cc1ccc(CS(=O)(=O)/C(=C/c2cccc(Cl)c2Cl)C(=O)c2ccc(Cl)cc2)cc1`, the GI50 with K562 and in the assay with DU-145 was 1 µM throughout.
For the compound `Cc1ccc(S/C(=C/c2cnc3ccccc3c2)C(=O)c2ccc(Cl)cc2)cc1`, the 50% growth inhibitory concentration (GI50) in the assay on K562 and with DU-145 was more than 100 µM in each case.
As for `Cc1cc(C)cc(/C=C(\C(=O)c2ccc(Cl)cc2)S(=O)(=O)Cc2ccc(Cl)cc2)c1`, the GI50 with K562 and with DU-145 was 1 µM in each case.
On to `COc1ccc(/C=C(/Sc2ccc(Br)cc2)C(=O)c2ccc(Br)cc2)c(F)c1`, for which the GI50 in the assay with K562 is 1 µM; in the assay with DU-145, 20 µM.
For `Cc1ccc(S/C(=C/c2ccc(Br)cc2)C(=O)c2ccc(Cl)cc2)cc1`, in that order: 50 µM and 25 µM.
On to `Cc1ccsc1/C=C(\C(=O)c1ccc([N+](=O)[O-])cc1)S(=O)(=O)Cc1ccc(Cl)cc1`, for which the GI50 in the assay with K562 and in the assay on DU-145 was 1 µM each time.
For `O=C(/C(=C\c1ccc(O)c([N+](=O)[O-])c1)SCc1ccc(Br)cc1)C1CCNC1` (centres undefined), the GI50 in the assay with K562 and in the assay with DU-145 was more than 100 µM in each case.
Turning to `Cc1ccc(S(=O)(=O)/C(=C/c2ccc(Oc3ccccc3)cc2)C(=O)c2ccc(Cl)cc2)cc1`, the GI50 with K562 and in the assay with DU-145 was 1 µM each time.
In the case of `O=C(O)c1ccc(C(=O)/C(=C\c2ccc(Cl)c([N+](=O)[O-])c2)SCc2ccc(C(F)(F)F)cc2)cc1`, the concentration for 50% growth inhibition (GI50) with K562 and in the assay on DU-145 was 1 µM in each case.
For the compound `Cc1ccc(S(=O)(=O)/C(=C/c2cc(C)cc(C)c2)C(=O)c2ccc(Cl)cc2)cc1`, the GI50 in the assay on K562 and in the assay on DU-145 was 1 µM throughout.
Turning to `COc1ccc(/C=C(\C(=O)c2ccc(Br)cc2)S(=O)(=O)c2ccc(C)cc2)cc1`, the 50% growth inhibitory concentration (GI50) in the assay on K562 and with DU-145 was 1 µM in each case.
For `COc1cc(OC)c(/C=C(\C(=O)c2ccc(Br)cc2)S(=O)(=O)c2ccc(Br)cc2)c(OC)c1`, the concentration for 50% growth inhibition (GI50) in the assay on K562 and in the assay with DU-145 was more than 100 µM in each case.
As for `O=C(/C(=C\c1ccc(O)cc1)SCc1ccc(F)cc1)c1ccc(Cl)cc1`, the GI50 in the assay on K562 was 10 µM; with DU-145, 25 µM.
